# Results: ChEMBL document CHEMBL1143753, “Synthesis and antimicrobial activity of some new thiazolyl thiazolidine-2,4-dione derivatives” (2007)
# Columns and labels:
# Type in all cases: functional
# Staphylococcus aureus [1] = test: Antibacterial activity against methicillin-resistant Staphylococcus aureus ATCC 43300 after 24 hrs; conditions: ATCC 43300, 24 h
# Summary of the method: (§1)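 Compounds were dissolved in dimethylformamide/propyleneglycol (0.5:9.5) and serially diluted twofold in Mueller–Hinton broth at pH 7.4, from 100 down to 0.78. Inocula came from 24 h broth cultures grown at 37 °C, with a final inoculum of 10⁵ CFU/ml. Tubes were incubated for 24 h at 37 °C alongside inoculated-broth and solvent controls. The MIC was read as the last tube showing no growth.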
# Staphylococcus aureus [2] = test: Antibacterial activity against methicillin-resistant Staphylococcus aureus isolate after 24 hrs; summary of the method: as §1
# Staphylococcus aureus [3] = test: Antibacterial activity against Staphylococcus aureus ATCC 25923 after 24 hrs; conditions: ATCC 25923, 24 h; summary of the method: as §1
# Escherichia coli = test: Antibacterial activity against Escherichia coli ATCC 23556 after 24 hrs; conditions: ATCC 23556, 24 h
# Summary of the method: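 Twofold serial broth dilution in Mueller–Hinton broth, pH 7.4; compounds dissolved in dimethylformamide/propyleneglycol (0.5:9.5), diluted in medium from 100 down to 0.78 (100, 50, 25, 12.5, 6.25, 3.12, 1.56, 0.78). Inoculum 10⁵ CFU/ml from 24 h broth cultures. Incubated 24 h at 37 °C; MIC taken as last tube without growth. Inoculated broth-only tubes as controls.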
# Candida albicans = test: Antifungal activity against Candida albicans ATCC 10145 after 48 hrs; conditions: ATCC 10145, 48 h
# Summary of the method: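 Yeast maintained in Sabouraud dextrose broth, 24 h at 25 °C; testing by twofold serial dilution in Sabouraud dextrose broth, pH 7.4, final inoculum 10⁴ CFU/ml. Compounds in dimethylformamide/propyleneglycol (0.5:9.5), diluted in medium from 100 to 0.78 (100, 50, 25, 12.5, 6.25, 3.12, 1.56, 0.78).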
SMILES,MIC (Staphylococcus aureus [1]) [µg/mL],MIC (Staphylococcus aureus [2]) [µg/mL],MIC (Staphylococcus aureus [3]) [µg/mL],MIC (Escherichia coli) [µg/mL],MIC (Candida albicans) [µg/mL]
O=C(CN1C(=O)S/C(=C\c2sc(Cl)nc2Cl)C1=O)c1ccc(F)cc1,6.25,6.25,6.25,6.25,12.5
O=C1S/C(=C\c2sc(Cl)nc2Cl)C(=O)N1Cc1ccc([N+](=O)[O-])cc1,6.25,12.5,6.25,25,12.5
O=C1S/C(=C\c2sc(Cl)nc2Cl)C(=O)N1Cc1ccc(Cl)cc1Cl,12.5,12.5,12.5,25,6.25
O=C(CN1C(=O)S/C(=C\c2sc(Cl)nc2Cl)C1=O)c1ccc([N+](=O)[O-])cc1,12.5,12.5,12.5,25,6.25
O=C1S/C(=C\c2sc(Cl)nc2Cl)C(=O)N1Cc1ccc(Br)cc1,12.5,6.25,6.25,25,6.25
O=C(CN1C(=O)S/C(=C\c2sc(Cl)nc2Cl)C1=O)c1ccc(Cl)cc1,6.25,6.25,6.25,25,6.25
CC1(C)S[C@@H]2[C@H](NC(=O)[C@H](N)c3ccccc3)C(=O)N2[C@H]1C(=O)O [AMPICILLIN],1.56,1.56,6.25,25,–
O=C(CN1C(=O)S/C(=C/c2sc(Cl)nc2Cl)C1=O)c1ccc(Cl)cc1,12.5,6.25,12.5,50,6.25
O=C(CN1C(=O)S/C(=C\c2sc(Cl)nc2Cl)C1=O)c1ccc(Cl)cc1Cl,12.5,12.5,12.5,25,12.5
Clc1ccc(COC(Cn2ccnc2)c2ccc(Cl)cc2Cl)c(Cl)c1 (stereo unspecified) [MICONAZOLE],6.25,–,–,–,25
O=C1S/C(=C\c2sc(Cl)nc2Cl)C(=O)N1Cc1ccccc1,6.25,12.5,12.5,25,6.25
O=C1S/C(=C\c2sc(Cl)nc2Cl)C(=O)N1Cc1ccc(F)cc1,6.25,6.25,6.25,25,12.5
O=C1S/C(=C\c2sc(Cl)nc2Cl)C(=O)N1Cc1ccc(Cl)cc1,6.25,6.25,6.25,25,6.25
O=C(CN1C(=O)S/C(=C\c2sc(Cl)nc2Cl)C1=O)c1ccccc1,6.25,6.25,6.25,25,12.5
O=C(CN1C(=O)S/C(=C/c2sc(Cl)nc2Cl)C1=O)c1ccc(Cl)cc1Cl,12.5,12.5,12.5,25,12.5
O=C(CN1C(=O)S/C(=C\c2sc(Cl)nc2Cl)C1=O)c1ccc(Br)cc1,6.25,12.5,12.5,6.25,6.25
